Bioassay records as filed in PubChem BioAssay.
PRMT1 inh = inhibitors of human PRMT1 | recombinant PRMT1, activity-based probe fluorescence polarization | inhibition, % at 2.79 µM | 370,000 compounds, 1.3% hits | AID 652257;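 active = inhibition above about 21% made by adding two undisclosed values, limit read from the data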
UHRF1 MBD2 ctr = blocks human UHRF1 binding to methylated DNA; Q96T88; 370,000 compounds, 0.75% hits; inhibition, % at 4.4 µM; UHRF1 binding to methylated oligo, TR-FRET; in the data active = inhibition above about 21%;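 note: UHRF1 SRA domain binding a hemimethylated CpG hairpin DNA probe; 0% = median of test compound wells and 100% = reference inhibitor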
LEDGF integ inh = blocks HIV-1 LEDGF/p75-dependent DNA integration; TR-FRET IN-LEDGF/p75 DNA integration, Eu/Cy5; 370,000 compounds, 0.64% hits; inhibition, % at 3.7 µM; AID 743269;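 active = inhibition above the screen-wide mean plus 3 SD, cut at about 13% in these data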;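 note: signal is the Cy5 over europium emission ratio at 671 and 618 nm; 0% = plate median of compound wells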
MBD2 inh = inhibitors of human MBD2 binding to methylated oligonucleotide. 370,000 compounds, 0.31% hits. TR-FRET. inhibition, % at 4.4 µM. Q9UBB5. AID 686964; in the data active = inhibition above about 13%
RBBP9 inh = human RBBP9 hydrolase inhibition | AID 1515 | O75884 | 220,000 compounds, 0.2% hits | recombinant RBBP9, FP-Rh probe fluorescence polarization | inhibition, % at 7.94 µM;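 active = inhibition above the campaign mean of all tested compounds plus 3 SD, cut at about 14% in these data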;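 note: plate controls were DMSO wells with RBBP9 for no effect and wells lacking RBBP9 protein for full effect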
Target sequence (O75884 whole entry, looked up): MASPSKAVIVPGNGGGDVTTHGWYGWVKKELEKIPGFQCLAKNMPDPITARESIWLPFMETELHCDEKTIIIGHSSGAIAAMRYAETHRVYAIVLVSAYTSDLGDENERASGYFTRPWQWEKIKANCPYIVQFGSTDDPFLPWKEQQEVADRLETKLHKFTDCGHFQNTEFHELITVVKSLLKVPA
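system = RBBP9 protein | input = RBBP9 at 2.5 µM in dispensed solution, before mixing | measured by = fluorescence polarization (mP), excitation 525 nm, emission 598 nm | incubation = enzyme-compound preincubation 30 min, then probe labeling 45 min, 25 °C | buffer or medium = Tris-NaCl-Pluronic buffer, pH 8.0 | compound = single dose 7.94 µM | also added = FP-Rh probe, 375 nM dispensing solution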
ABHD5-PLIN5 inh = blocks binding of human ABHD5 to perilipin-5; Split G. princeps luciferase complementation, luminescence, 4 h; inhibition, % at 4 µM; 360,000 compounds, 0.78% hits; AID 602281;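 active = inhibition above the mean inhibition across every tested compound plus 3 SD, cut at about 22% in these data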;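 note: 0% = DMSO only wells and the 100% control is not disclosed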
ABHD5-PLIN5 conf = ABHD5-PLIN5 interaction inhibition, confirmed | shares compounds with ABHD5-PLIN5 inh | biochemical ABHD5-PLIN5 interaction, luminescence | inhibition, % at 4 µM | 2,200 compounds, 67% hits | AID 651612; in the data active = inhibition above about 23%;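 note: 0% = DMSO vehicle wells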
HNF4 counter = HNF4 split-luciferase signal hit, counter-screen; shares compounds with ABHD5-PLIN5 inh; HNF4 dimerization, luminescence, biochemical; inhibition, % at 4 µM; 2,200 compounds, 77% hits;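 active = mean inhibition across replicate wells exceeding the computed hit threshold, cut at about 13% in these data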;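 note: light from luciferase halves that rejoin when HNF4 fusion proteins dimerize; 0% = DMSO only wells and the 100% control is not given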
Target sequence (P41235 whole entry, looked up, the tested form may be a part): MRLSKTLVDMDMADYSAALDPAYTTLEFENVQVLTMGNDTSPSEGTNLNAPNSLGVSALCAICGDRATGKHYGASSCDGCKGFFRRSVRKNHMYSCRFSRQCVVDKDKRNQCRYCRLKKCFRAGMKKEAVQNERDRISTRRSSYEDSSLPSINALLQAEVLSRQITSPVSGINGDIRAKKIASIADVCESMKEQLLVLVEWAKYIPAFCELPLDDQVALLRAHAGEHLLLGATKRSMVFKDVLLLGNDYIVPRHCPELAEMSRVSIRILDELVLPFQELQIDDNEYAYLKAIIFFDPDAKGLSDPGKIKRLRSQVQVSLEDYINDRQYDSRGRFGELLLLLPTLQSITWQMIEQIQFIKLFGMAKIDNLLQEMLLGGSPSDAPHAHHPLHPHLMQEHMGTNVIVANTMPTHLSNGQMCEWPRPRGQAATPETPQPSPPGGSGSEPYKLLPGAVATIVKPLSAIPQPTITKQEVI
Numbers without * were called inactive. In the library only some 3.1% were active in any assay of this set; here they are far more common.

Screening Nc1c(C(=O)NCc2ccco2)c2nc3ccccc3nc2n1CCN1CCCCC1 returned PRMT1 inh 2.8, UHRF1 MBD2 ctr -4.8, LEDGF integ inh -1.1, MBD2 inh 2.4, RBBP9 inh 4.4, ABHD5-PLIN5 inh 23.8*, ABHD5-PLIN5 conf 12.3 and HNF4 counter 7.6.
`C=CCN1C(=O)NC(=O)/C(=C/c2c(CCN(C)C(=O)c3ccccc3)cc3c(c2OC)OCO3)C1=O` gave PRMT1 inh 9.9, UHRF1 MBD2 ctr -5.5, LEDGF integ inh 1.8, MBD2 inh -0.4, ABHD5-PLIN5 inh 26.3*, ABHD5-PLIN5 conf 9.1 and HNF4 counter 18.5*.
O=C1NC(=O)N(c2ccc3c(c2)OCO3)C(=O)/C1=C/c1ccsc1 was read as PRMT1 inh 12.6, UHRF1 MBD2 ctr 0.9, LEDGF integ inh -1.3, MBD2 inh -4.0, RBBP9 inh 0.1, ABHD5-PLIN5 inh 29.7*, ABHD5-PLIN5 conf 66.3* and HNF4 counter 55.5*.
For O=C1NC(=O)N(c2ccc3c(c2)OCO3)C(=O)/C1=C/c1cccs1 the results were PRMT1 inh 3.8, UHRF1 MBD2 ctr -3.4, LEDGF integ inh 1.6, MBD2 inh -2.1, RBBP9 inh -3.9, ABHD5-PLIN5 inh 29.1*, ABHD5-PLIN5 conf 82.1* and HNF4 counter 87.1*.
`CC(C)OC(=O)C1C(c2ccc(I)cc2)CC2CCC1N2C` (centres undefined) gave PRMT1 inh -4.3, UHRF1 MBD2 ctr 0.1, LEDGF integ inh 1.7 and MBD2 inh -2.1.
CC1CCC(C(C)C)C(OC(=O)Cn2c(COc3ccccc3)[n+](C)c3ccccc32)C1 (centres undefined) was read as PRMT1 inh 4.6, UHRF1 MBD2 ctr 1.4, LEDGF integ inh -6.2, MBD2 inh 0.3, RBBP9 inh -6.8, ABHD5-PLIN5 inh 28.6*, ABHD5-PLIN5 conf 12.0 and HNF4 counter 7.7.
Screening C=C1C(=O)OC2CC(C)C3C=CC(=O)C3(C)C(O)C12 (centres undefined) returned ABHD5-PLIN5 inh 79.1*, ABHD5-PLIN5 conf 92.7* and HNF4 counter 90.3*.
C=C1C(=O)OC2C1CCC(C)C1(O)C=CC(=O)C21C (centres undefined) was read as PRMT1 inh 3.0, UHRF1 MBD2 ctr 0.5, LEDGF integ inh -1.3, MBD2 inh -2.1 and ABHD5-PLIN5 inh 3.4.
For COc1cc2c(cc1/C=C/[N+](=O)[O-])OCO2 the results were PRMT1 inh 10.7, UHRF1 MBD2 ctr -1.1, LEDGF integ inh 8.2, MBD2 inh -10.7, RBBP9 inh -11.2, ABHD5-PLIN5 inh 65.9*, ABHD5-PLIN5 conf 96.2* and HNF4 counter 101.2*.
`C=C1C(=O)O[C@H]2[C@H]1[C@H](OC(=O)CC(=O)O[C@@H]1C[C@@H](C)[C@@H]3C=CC(=O)[C@@]3(C)[C@H]3OC(=O)C(=C)[C@H]13)C[C@@H](C)[C@H]1C=CC(=O)[C@]12C` gave PRMT1 inh 4.7, UHRF1 MBD2 ctr 0.8, LEDGF integ inh 3.0, MBD2 inh -3.3, ABHD5-PLIN5 inh 74.5*, ABHD5-PLIN5 conf 91.0* and HNF4 counter 90.1*.
Screening COC(=O)C1=C(c2ccc(OC(F)(F)F)cc2)C[C@@H]2CC[C@H]1N2C(=O)NCc1ccco1 returned PRMT1 inh 1.3, UHRF1 MBD2 ctr -1.9, LEDGF integ inh 3.5 and MBD2 inh -6.6.
`O=C1NC(=O)N(c2ccc3c(c2)OCO3)C(=O)/C1=C/c1ccc(N2CCCC2)o1` gave PRMT1 inh -19.7, UHRF1 MBD2 ctr -41.9, LEDGF integ inh -0.3, MBD2 inh -23.7, RBBP9 inh -3.5 and ABHD5-PLIN5 inh 7.7.
Screening CNC(=S)N(C)CCc1cc2c(c(OC)c1C=C1C(=O)NC(=O)NC1=O)OCO2 returned PRMT1 inh 15.2, UHRF1 MBD2 ctr 0.3, LEDGF integ inh -1.8, MBD2 inh -3.8, RBBP9 inh -6.1 and ABHD5-PLIN5 inh 21.7.
For O=C(NCCN1CCC2(CC1)C(=O)NCN2c1ccccc1)c1ccccc1F the results were PRMT1 inh -1.1, UHRF1 MBD2 ctr 1.6, LEDGF integ inh 1.1 and MBD2 inh 0.6.
Screening Cc1ccc(N2C(=O)CC(=O)NC2=O)cc1 returned PRMT1 inh 4.0, UHRF1 MBD2 ctr -5.3, LEDGF integ inh 5.5, MBD2 inh -0.5, RBBP9 inh 4.7 and ABHD5-PLIN5 inh 20.6.
`O=C1c2cccc3cccc(c23)C(=O)N1/N=C/c1c(O)n(-c2ccccc2)c(=O)[nH]c1=O` gave PRMT1 inh 4.4, UHRF1 MBD2 ctr -7.5, LEDGF integ inh -4.2, MBD2 inh -7.9, RBBP9 inh -2.6, ABHD5-PLIN5 inh 24.3*, ABHD5-PLIN5 conf 12.8 and HNF4 counter 17.8*.
CCN(CC)S(=O)(=O)c1ccc(N=Cc2c(O)n(-c3ccccc3)c(=O)[nH]c2=O)cc1 was read as PRMT1 inh 5.7, UHRF1 MBD2 ctr -4.2, LEDGF integ inh 3.2, MBD2 inh 1.8, RBBP9 inh -10.5 and ABHD5-PLIN5 inh 8.6.
O=C1CC(=O)N(c2ccccc2)C(=O)N1 was read as PRMT1 inh 1.0, UHRF1 MBD2 ctr -1.0, LEDGF integ inh -0.2, MBD2 inh -11.0, ABHD5-PLIN5 inh 29.0*, ABHD5-PLIN5 conf 5.2 and HNF4 counter 23.9*.
`O=C1NC(=O)C(=Cc2ccc(-c3ccc(F)cc3O)o2)C(=O)N1` gave PRMT1 inh 4.5, UHRF1 MBD2 ctr -6.8, LEDGF integ inh 1.9, MBD2 inh -8.0, ABHD5-PLIN5 inh 25.3*, ABHD5-PLIN5 conf 72.9* and HNF4 counter 85.6*.
CCc1ccc(N2C(=O)NC(=O)/C(=C/c3ccsc3)C2=O)cc1 was read as RBBP9 inh -7.2.
COC1CC=C2CCN3CCC4=C(CC(=O)OC4)C23C1 (centres undefined) was read as PRMT1 inh -4.3, UHRF1 MBD2 ctr -0.3, LEDGF integ inh 4.4 and MBD2 inh -1.8.
`CCCCCCCCn1sccc1=O` gave PRMT1 inh 18.5, UHRF1 MBD2 ctr -14.6, LEDGF integ inh 6.6, MBD2 inh -9.6, ABHD5-PLIN5 inh 90.3*, ABHD5-PLIN5 conf 88.8* and HNF4 counter 107.2*.
COC(=O)C1CC(OC(C)=O)C(=O)[C@H]2C1(C)CC[C@H]1C(=O)OC(c3ccoc3)CC12C (some centres undefined) was read as PRMT1 inh 2.1, UHRF1 MBD2 ctr 0.1, LEDGF integ inh -1.8 and MBD2 inh -1.1.
`O=C1NC(=O)C(=Cc2ccc(-c3ccc(Cl)cc3)o2)C(=O)N1` gave ABHD5-PLIN5 inh 13.3.
For O=C(NC1CCCCC1)N1Cc2cc(Br)ccc2-n2nncc2C1 the results were PRMT1 inh -2.6, UHRF1 MBD2 ctr 0.1, LEDGF integ inh 3.6 and MBD2 inh -5.5.
